Experimental findings from ChEMBL document CHEMBL4152354, “A reusable magnetic nickel nanoparticle based catalyst for the aqueous synthesis of diverse heterocycles and their evaluation as potential anti-bacterial agent” (2018) are described below.

≈ marks a conversion by molar mass, not a printed value.

For one test, the system named is Streptococcus pyogenes. The test can be described thus: Antibacterial activity against Streptococcus pyogenes MTCC 1925 assessed as zone of inhibition at 100 uL after 24 hrs by agar well-diffusion method.
Conditions: not given
Type of test: functional. In a few lines: (§1)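 Mueller-Hinton agar plates swabbed with a bacterial suspension adjusted to 1.5×10^8 CFU/ml. Each 5 mm well received 100 µl of compound, and plates were incubated at 37°C for 24 h. Chloramphenicol (30 mcg) was the positive control and DMSO the negative control. Inhibition zones around wells were measured manually, in triplicate.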
Consider `Cc1[nH][nH]c(=O)c1C(c1cccc([N+](=O)[O-])c1)C1C(=O)NC(=O)NC1=O` (stereo unspecified), for which the inhibition zone (IZ) is 14 mm.

`O=c1oc2ccccc2c(O)c1C(c1ccc(O)cc1)c1c(O)c2ccccc2oc1=O`: the inhibition zone (IZ) worked out at 10 mm.

As to `O=c1oc2ccccc2c(O)c1C(c1cccc(Br)c1)c1c(O)c2ccccc2oc1=O`, the inhibition zone (IZ) is 21 mm.

Turning to `O=c1oc2ccccc2c(O)c1C(c1ccccc1)c1c(O)c2ccccc2oc1=O`, the inhibition zone (IZ) worked out at 23 mm.

Take `Cc1ccc(C(c2c(O)c3ccccc3oc2=O)c2c(O)c3ccccc3oc2=O)cc1`: the inhibition zone (IZ) was 25 mm.

On to `O=c1oc2ccccc2c(O)c1C(c1ccc([N+](=O)[O-])cc1)c1c(O)c2ccccc2oc1=O`, for which the inhibition zone (IZ) stood at 15 mm.

For `COc1cc(C(c2c(C)[nH][nH]c2=O)C2C(=O)NC(=O)NC2=O)cc(OC)c1OC` (stereo unspecified), the inhibition zone (IZ) is 17 mm.

As to `COc1ccc(C(c2c(O)c3ccccc3oc2=O)c2c(O)c3ccccc3oc2=O)cc1OC`, the inhibition zone (IZ) was 13 mm.

A further test has as its system Salmonella enterica. The experiment in a line: Antibacterial activity against Salmonella enterica MTCC 735 assessed as zone of inhibition at 100 uL after 24 hrs by agar well-diffusion method. Format: functional.
Conditions: not given
A general note: A growth-free zone around the sample is the usual read-out of agar diffusion tests.
Consider `Cc1[nH][nH]c(=O)c1C(c1cccc([N+](=O)[O-])c1)C1C(=O)NC(=O)NC1=O` (stereo unspecified), for which the inhibition zone (IZ) worked out at 10 mm.

Take `O=c1oc2ccccc2c(O)c1C(c1ccc(O)cc1)c1c(O)c2ccccc2oc1=O`: the inhibition zone (IZ) was found to be 10 mm.

In the case of `O=c1oc2ccccc2c(O)c1C(c1cccc(Br)c1)c1c(O)c2ccccc2oc1=O`, the inhibition zone (IZ) was determined as 11 mm.

In the case of `O=c1oc2ccccc2c(O)c1C(c1ccccc1)c1c(O)c2ccccc2oc1=O`, the inhibition zone (IZ) was determined as 10 mm.

`Cc1ccc(C(c2c(O)c3ccccc3oc2=O)c2c(O)c3ccccc3oc2=O)cc1`: the inhibition zone (IZ) was 10 mm.

Turning to `O=c1oc2ccccc2c(O)c1C(c1ccc([N+](=O)[O-])cc1)c1c(O)c2ccccc2oc1=O`, the inhibition zone (IZ) came out at 11 mm.

For the compound `COc1cc(C(c2c(C)[nH][nH]c2=O)C2C(=O)NC(=O)NC2=O)cc(OC)c1OC` (stereo unspecified), the inhibition zone (IZ) was 11 mm.

Take `COc1ccc(C(c2c(O)c3ccccc3oc2=O)c2c(O)c3ccccc3oc2=O)cc1OC`: the inhibition zone (IZ) amounted to 10 mm.

Another test concerns Escherichia coli. The experiment in a line: Antibacterial activity against Escherichia coli MTCC 730 assessed as zone of inhibition at 100 uL after 24 hrs by agar well-diffusion method. Format: functional.
Conditions: not given
The gist of the method:
as §1
For the compound `Cc1[nH][nH]c(=O)c1C(c1cccc([N+](=O)[O-])c1)C1C(=O)NC(=O)NC1=O` (stereo unspecified), the inhibition zone (IZ) came out at 11 mm.

As to `O=c1oc2ccccc2c(O)c1C(c1ccc(O)cc1)c1c(O)c2ccccc2oc1=O`, the inhibition zone (IZ) was 10 mm.

As to `O=c1oc2ccccc2c(O)c1C(c1cccc(Br)c1)c1c(O)c2ccccc2oc1=O`, the inhibition zone (IZ) turned out to be 19 mm.

As to `O=c1oc2ccccc2c(O)c1C(c1ccccc1)c1c(O)c2ccccc2oc1=O`, the inhibition zone (IZ) was 17 mm.

As for `Cc1ccc(C(c2c(O)c3ccccc3oc2=O)c2c(O)c3ccccc3oc2=O)cc1`, the inhibition zone (IZ) is 19 mm.

`O=c1oc2ccccc2c(O)c1C(c1ccc([N+](=O)[O-])cc1)c1c(O)c2ccccc2oc1=O`: the inhibition zone (IZ) was 13 mm.

On to `COc1cc(C(c2c(C)[nH][nH]c2=O)C2C(=O)NC(=O)NC2=O)cc(OC)c1OC` (stereo unspecified), for which the inhibition zone (IZ) was found to be 13 mm.

For `COc1ccc(C(c2c(O)c3ccccc3oc2=O)c2c(O)c3ccccc3oc2=O)cc1OC`, the inhibition zone (IZ) was 15 mm.

For the next test, the system named is Bacillus cereus. The test can be described thus: Antibacterial activity against Bacillus cereus MTCC 430 assessed as zone of inhibition at 100 uL after 24 hrs by agar well-diffusion method.
Conditions: not given
Format: functional. In a few lines: as §1
For `Cc1[nH][nH]c(=O)c1C(c1cccc([N+](=O)[O-])c1)C1C(=O)NC(=O)NC1=O` (stereo unspecified), the inhibition zone (IZ) worked out at 13 mm.

In the case of `O=c1oc2ccccc2c(O)c1C(c1ccc(O)cc1)c1c(O)c2ccccc2oc1=O`, the inhibition zone (IZ) is 10 mm.

For the compound `O=c1oc2ccccc2c(O)c1C(c1cccc(Br)c1)c1c(O)c2ccccc2oc1=O`, the inhibition zone (IZ) came out at 13 mm.

Take `O=c1oc2ccccc2c(O)c1C(c1ccccc1)c1c(O)c2ccccc2oc1=O`: the inhibition zone (IZ) came to 20 mm.

As to `Cc1ccc(C(c2c(O)c3ccccc3oc2=O)c2c(O)c3ccccc3oc2=O)cc1`, the inhibition zone (IZ) turned out to be 18 mm.

Take `O=c1oc2ccccc2c(O)c1C(c1ccc([N+](=O)[O-])cc1)c1c(O)c2ccccc2oc1=O`: the inhibition zone (IZ) was 16 mm.

Take `COc1cc(C(c2c(C)[nH][nH]c2=O)C2C(=O)NC(=O)NC2=O)cc(OC)c1OC` (stereo unspecified): the inhibition zone (IZ) was 13 mm.

For `COc1ccc(C(c2c(O)c3ccccc3oc2=O)c2c(O)c3ccccc3oc2=O)cc1OC`, the inhibition zone (IZ) stood at 16 mm.

The next test has as its system Klebsiella pneumoniae. The experiment in a line: Antibacterial activity against Klebsiella pneumoniae MTCC 109 assessed as zone of inhibition at 100 uL after 24 hrs by agar well-diffusion method. Format: functional.
Conditions: not given
The gist of the method:
as §1
In the case of `Cc1[nH][nH]c(=O)c1C(c1cccc([N+](=O)[O-])c1)C1C(=O)NC(=O)NC1=O` (stereo unspecified), the inhibition zone (IZ) came out at 15 mm.

As for `O=c1oc2ccccc2c(O)c1C(c1ccc(O)cc1)c1c(O)c2ccccc2oc1=O`, the inhibition zone (IZ) was 10 mm.

For the compound `O=c1oc2ccccc2c(O)c1C(c1cccc(Br)c1)c1c(O)c2ccccc2oc1=O`, the inhibition zone (IZ) is 20 mm.

With `O=c1oc2ccccc2c(O)c1C(c1ccccc1)c1c(O)c2ccccc2oc1=O`, the inhibition zone (IZ) was 21 mm.

Turning to `Cc1ccc(C(c2c(O)c3ccccc3oc2=O)c2c(O)c3ccccc3oc2=O)cc1`, the inhibition zone (IZ) was 20 mm.

As to `O=c1oc2ccccc2c(O)c1C(c1ccc([N+](=O)[O-])cc1)c1c(O)c2ccccc2oc1=O`, the inhibition zone (IZ) turned out to be 19 mm.

As to `COc1cc(C(c2c(C)[nH][nH]c2=O)C2C(=O)NC(=O)NC2=O)cc(OC)c1OC` (stereo unspecified), the inhibition zone (IZ) was 19 mm.

For `COc1ccc(C(c2c(O)c3ccccc3oc2=O)c2c(O)c3ccccc3oc2=O)cc1OC`, the inhibition zone (IZ) is 18 mm.

The next test deals with Bacillus cereus. The experiment in a line: Antibacterial activity against Bacillus cereus MTCC 430 after 18 hrs by TTC staining based broth microdilution method. The following applies: MTCC 430, 18 h. Format: functional. In a few lines:
(§2)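 Broth microdilution in Mueller-Hinton broth. 50 µl of inoculum from a 0.5 McFarland suspension was added to 50 µl of compound, giving final concentrations of 0.024–400 mg/ml in DMSO. Sealed plates were incubated at 37°C for 18 h, then 50 µl of 0.5% TTC was added for 1 h in the dark. MIC was the lowest concentration with no visible growth (well stays clear). Triplicate; mean ± SD.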
On the technique in general: Broth dilution looks for growth in wells or tubes with falling amounts of substance.
Take `Cc1[nH][nH]c(=O)c1C(c1cccc([N+](=O)[O-])c1)C1C(=O)NC(=O)NC1=O` (stereo unspecified): it took 1560 µg/mL (≈ 4340 µM) to inhibit growth (MIC).

In the case of `O=c1oc2ccccc2c(O)c1C(c1ccc(O)cc1)c1c(O)c2ccccc2oc1=O`, the lowest concentration to inhibit growth (MIC) was 6250 µg/mL (≈ 14600 µM).

Turning to `O=c1oc2ccccc2c(O)c1C(c1cccc(Br)c1)c1c(O)c2ccccc2oc1=O`, the MIC (usually the least concentration at which growth counts as inhibited) came to 3120 µg/mL (≈ 6350 µM).

`O=c1oc2ccccc2c(O)c1C(c1ccccc1)c1c(O)c2ccccc2oc1=O` registered an MIC of 190 µg/mL (≈ 461 µM).

For `Cc1ccc(C(c2c(O)c3ccccc3oc2=O)c2c(O)c3ccccc3oc2=O)cc1`, the MIC was determined as 390 µg/mL (≈ 915 µM).

`O=c1oc2ccccc2c(O)c1C(c1ccc([N+](=O)[O-])cc1)c1c(O)c2ccccc2oc1=O` gave a minimum inhibitory concentration (MIC) of 780 µg/mL (≈ 1710 µM).

As to `COc1cc(C(c2c(C)[nH][nH]c2=O)C2C(=O)NC(=O)NC2=O)cc(OC)c1OC` (stereo unspecified), the MIC turned out to be 1560 µg/mL (≈ 3860 µM).

Take `COc1ccc(C(c2c(O)c3ccccc3oc2=O)c2c(O)c3ccccc3oc2=O)cc1OC`: inhibition of growth (MIC) required 780 µg/mL (≈ 1650 µM).

A further test relates to Klebsiella pneumoniae. The test can be described thus: Antibacterial activity against Klebsiella pneumoniae MTCC 109 after 18 hrs by TTC staining based broth microdilution method. Format: functional. The note with it: MTCC 109, 18 h. In a few lines:
as §2
In turn, `Cc1[nH][nH]c(=O)c1C(c1cccc([N+](=O)[O-])c1)C1C(=O)NC(=O)NC1=O` (stereo unspecified) displayed an MIC of 780 µg/mL (≈ 2170 µM).

In the case of `O=c1oc2ccccc2c(O)c1C(c1ccc(O)cc1)c1c(O)c2ccccc2oc1=O`, 3120 µg/mL (≈ 7280 µM) was the least that counted as inhibitory (MIC).

On to `O=c1oc2ccccc2c(O)c1C(c1cccc(Br)c1)c1c(O)c2ccccc2oc1=O`, for which the lowest concentration to inhibit growth (MIC) was 390 µg/mL (≈ 794 µM).

For the compound `O=c1oc2ccccc2c(O)c1C(c1ccccc1)c1c(O)c2ccccc2oc1=O`, the MIC was 190 µg/mL (≈ 461 µM).

As for `Cc1ccc(C(c2c(O)c3ccccc3oc2=O)c2c(O)c3ccccc3oc2=O)cc1`, 390 µg/mL (≈ 915 µM) was the least that counted as inhibitory (MIC).

Compound `O=c1oc2ccccc2c(O)c1C(c1ccc([N+](=O)[O-])cc1)c1c(O)c2ccccc2oc1=O` had an MIC of 390 µg/mL (≈ 853 µM).

For `COc1cc(C(c2c(C)[nH][nH]c2=O)C2C(=O)NC(=O)NC2=O)cc(OC)c1OC` (stereo unspecified), the MIC came to 390 µg/mL (≈ 964 µM).

Turning to `COc1ccc(C(c2c(O)c3ccccc3oc2=O)c2c(O)c3ccccc3oc2=O)cc1OC`, the MIC amounted to 780 µg/mL (≈ 1650 µM).
